# Experiment: Toxicity liver stage against HepG2, at 10uM
# Assay type: cell-based
# Parameters: test concentration 10 uM, cell line HepG2-A16-CD81EGFP
# Details: human, HepG2-A16-CD81EGFP cells; read-out: INHIBITION
# In short: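 Uninfected HepG2-A16-CD81EGFP cells, 3 × 10^3 per well, 1536-well, plated on prespotted compound at 10 μM final, parasite-free screening media added to match infected plates; puromycin 10 μM positive, DMSO 0.5% negative; run in parallel with 48 h PbLuc assay at 37 °C, 5% CO2; viability by CellTiter-Glo luminescence, normalized to controls.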
row,Compound,cytotoxicity at 10 µM
1,Cc1cc(=O)[nH]c(=O)n1Cc1ccccc1,-42.6%
2,Cc1ccc(-c2nnc([C@H]3CCN(C4CCC4)C3)o2)cc1,8.81%
3,Cn1cncc1-c1nnc([C@H]2CCN(C3CCOCC3)C2)o1,-3.46%
4,CCN(CC)CCNc1c(-c2ccccc2)c(=O)c1=O,-0.686%
5,CNC(=O)c1cn(C(C)(C)C)c2ncccc12,-7.85%
6,CC1(C)CN(CC(O)C(C)(C)C)C(=O)CN(C(=O)c2ccccc2)C1 (stereo unspecified),-6.87%
7,O=C1CN(S(=O)(=O)c2ccc(F)cc2)CC(O)CN1CC1CC1 (stereo unspecified),0.227%
8,COc1cc(OC)c(C2CC(=O)Oc3cc(C)[nH]c(=O)c32)cc1OC (stereo unspecified),-4.81%
9,CN(C)CCNC(=O)Cn1cnc2cc(NC(=O)C3CC3)ccc21,-14.3%
10,COC(CNC(=O)c1cc(C)on1)c1ccccc1C (stereo unspecified),-17.8%
11,Cc1cc(C(=O)N2C[C@@H]3CCCO[C@@H]3[C@H](N3CCOCC3)C2)c(C)[nH]1,4.5%
12,COCc1ncn2c1CN(C(=O)c1ccco1)CC2,9.32%
13,Cn1ncc2c1C(COCC1CC1)CN(Cc1ccsc1)C2 (stereo unspecified),-1.11%
14,CC(=O)N1CC(=O)N(c2cnn(C)c2)CC12CCN(Cc1nccs1)C2 (stereo unspecified),6.03%
15,COc1ccc(CNc2n[nH]c(C)n2)cc1,1.64%
16,CCn1cc(S(=O)(=O)N2CCC(C)CC2)c(C)n1,8.44%
17,NC(=O)c1ccn(COc2ccccc2Cl)n1,2.96%
18,O=C(c1ccc(COc2ccccc2Cl)o1)N1N=CCC1(O)C(F)(F)F (stereo unspecified),14.5%
19,Cc1nc(C)c(CC(=O)N2CCC(c3ccn4nccc4n3)CC2)s1,-0.743%
20,O=C(NC[C@]1(O)CCN(Cc2ccccc2F)C[C@H]1O)c1c[nH]cn1,4.41%
21,Cc1nccn1[C@@H]1CC[C@@H](NC(=O)CCCn2cccn2)[C@H]1O,-6.28%
22,CN(C)C(=O)c1cncnc1-c1ccc(CNC(=O)C2CCCO2)cc1 (stereo unspecified),5.55%
23,CCC1CCCCN1C(=O)Cn1nc(-c2ccc(C)o2)cc(N)c1=O (stereo unspecified),3.27%

row,Compound,cytotoxicity at 10 µM
1,Cc1nnc(N2CCOC(C)(C(=O)NC3CCCC3)C2)c2ccccc12 (stereo unspecified),7.92%
2,NCCCC(=O)NCC1(O)CCCN(c2ccnc3cccnc23)C1 (stereo unspecified),3.71%
3,CCc1nccn1-c1cncc(C2CCCN2CC(=O)N2CCCC2)n1 (stereo unspecified),0.193%
4,CC(CN1CCCC1=O)NC(=O)Nc1cccnc1-n1cccn1 (stereo unspecified),-170%
5,O=C(NCCSC1CCCC1)c1cnccn1,-0.95%
6,CC1COCCN1C(=O)c1ccc(=O)n(CCOc2ccccc2)n1 (stereo unspecified),-13.5%
7,CN1CCC(Nc2cc(Cl)ccc2OCC(F)(F)F)C1=O (stereo unspecified),-2.71%
8,COc1ncccc1N(C)C(=O)Cn1cc(-c2ccccc2)nn1,-1.11%
9,CSc1ccc(NCC(=O)NC(=O)NCC(F)(F)F)cc1F,-7.91%
10,CCC(NS(=O)(=O)N1CCOCC1)c1ccccc1OC (stereo unspecified),-45.1%
11,CC(C)COC(=O)N1CCCN(C(C)c2nnc(CC(C)C)o2)CC1 (stereo unspecified),8.69%
12,CN(C)c1cc(CNC(=O)CC2CCCCC2)ccn1,9.24%
13,Cc1ccccc1CCCN1C(=O)CC2(CCSC2)C1=O (stereo unspecified),-3.45%
14,Cc1ccc(CNCc2nccn2C)c(OCC2CC2)c1,-4.52%
15,CCC1CCC(CNC(=O)c2c[nH]c(=O)c(Cl)c2)CC1 (stereo unspecified),-8.46%
16,CC(c1ncc(C(C)(C)C)o1)N1CCN(Cc2ccco2)CC1 (stereo unspecified),5.3%
17,COc1ccc(OCC(=O)NS(=O)(=O)c2cc(C)ccc2C)cc1,7.19%
18,COc1cccc(CN(C)Cc2ccccc2C#N)c1OC,-5.92%
19,CS(=O)(=O)NCCC1CCCCN1C(=O)NCc1ccccn1 (stereo unspecified),-0.871%
20,CC(C)Oc1cccc(C(O)CNC(=O)Nc2cccs2)c1 (stereo unspecified),2.19%
21,OC1CCN(c2ccccc2NCc2nc(-c3ccoc3)no2)CC1,14.5%
22,COc1ccc2c(c1)C(=O)N(C)C1(CCN(CC3CC3)CC1)N2,6.4%
23,FC(F)(F)c1cccnc1N1CCC(OC2CCOCC2)CC1,-8.44%

row,Compound,cytotoxicity at 10 µM
1,CS(=O)(=O)CCNCc1ccc(OCc2ccccn2)cc1,-128%
2,NC(=O)CN(Cc1ccc(Br)cc1)C(=O)c1cnccn1,8.48%
3,COc1cc(C)c(CNC(C)c2csc(C)n2)cc1OC (stereo unspecified),5.06%
4,COCCCS(=O)(=O)N(Cc1cccc(C)c1)Cc1ccccn1,2.47%
5,CC1CN(C)c2ccccc2CN1C(=O)NCc1ccon1 (stereo unspecified),7.36%
6,COc1ccc(C(C)Nc2ncc(C(N)=O)cc2Cl)c(OC)c1 (stereo unspecified),19.1%
7,CCn1nc(-c2ccccc2F)ccc1=O,12.9%
8,CCN(C(=O)c1nc2c(s1)CCCN2S(C)(=O)=O)C(C)C,3.99%
9,CC(C)N(C)Cc1ncn2c1CN(C(=O)C1CCCO1)CCC2 (stereo unspecified),-103%
10,COCCN1C(=O)[C@]2(CC[C@@H]3CN(S(=O)(=O)CC(C)C)C[C@@H]32)N=C1C,-69.3%
11,Cc1ncncc1-c1ccnc(N(C)C)n1,-8.3%
12,CC(C)Nc1nc2c(s1)C(=O)CN(CC1CC1)C2,-10.1%
13,Cc1nnc(SCCNc2cc(C3CC3)ncn2)s1,-6.67%
14,C[C@@H]1CN(c2ccc(Cl)cn2)C[C@]1(C)O,4.38%
15,COc1ccc2c(c1)OCC(CNC(=O)c1ccc3[nH]nnc3c1)C2 (stereo unspecified),-7.72%
16,CCCn1c(C)c(CC(=O)N(C)CC(=O)OC)c2c1CC(C)(C)CC2=O,-0.839%
17,CN(C)C(C(=O)NCC1(O)CCCCC1)c1cccc(F)c1 (stereo unspecified),-2.07%
18,Cc1cnc(CNCc2cn(CCN3CCSCC3)nc2C)cn1,-0.629%
19,c1ccc(-c2n[nH]c(CCNc3nnc(C4CCC4)o3)n2)cc1,0.677%
20,COc1cccc(N2CCN(CC[C@H](O)c3ccccc3)CC2=O)c1,3.61%
21,CC(C)n1ccnc1C1CCN(C(=O)N2CCCC2)CC1,0.386%
22,O=C(O)C1(n2ccc(-c3ccco3)n2)CCN(Cc2ccccn2)CC1,-137%
23,CCn1cnc(NC(=O)NCC2CCS(=O)(=O)CC2)n1,5.08%

row,Compound,cytotoxicity at 10 µM
1,Cc1cccc(-n2cc(CN3CCN(C)[C@@H]4CS(=O)(=O)C[C@@H]43)cn2)c1,2.25%
2,Cc1cc(CN2CCCC2)cc(Oc2ccc3c(c2)CC(CN)O3)c1 (stereo unspecified),0.298%
3,CC(C)Cc1cc(C(=O)NCC2CCN(c3ccccc3F)C2)on1 (stereo unspecified),0.075%
4,CN1C(=O)C(c2ccccc2)CC12CCN(CCN1CCCC1=O)CC2 (stereo unspecified),-14.6%
5,O=C1N(Cc2ccc(F)c(F)c2)CCCC1(O)CNCc1ccccn1 (stereo unspecified),-2.63%
6,Cc1cc(NC(=O)CN2CCCC2Cn2nc(C)nc2C)on1 (stereo unspecified),-3.31%
7,CCc1nc(C(=O)N2CCN(CC)CC2)nn1-c1ccccc1Cl,2.79%
8,Cc1nc(C(=O)N2CCCCC2)nn1-c1ccccc1Cl,-6.46%
9,COc1ccnc(N2CCN(C(=O)N3CCOCC3)CC2)n1,-1.64%
10,CCN(CC)Cc1ccc(C(=O)N2CCCC2Cn2cccn2)o1 (stereo unspecified),-10.5%
11,Cc1noc(C)c1C(=O)N1CCCN(Cc2nccn2C(C)C)CC1,-3.92%
12,Cc1ccsc1C(=O)NCc1ccnc(N2CCN(C)CC2)c1,-8.6%
13,CC(C(=O)N1CCN(Cc2ccc3c(c2)OCO3)CC1)n1ccnc1 (stereo unspecified),-9.57%
14,Cc1ccccc1CNC(=O)N1CCC(n2cncn2)CC1,2.54%
15,Cc1nc(C)n(CC2CCCN(CCOc3ccc(F)cc3)C2)n1 (stereo unspecified),-3.33%
16,c1csc(-c2nc(CN3CCOC(Cn4cccn4)C3)cs2)c1 (stereo unspecified),-8.25%
17,CCOc1cc(F)ccc1NC(=O)N(C)Cc1cnn(C)c1,-17%
18,CCCc1ccc(S(=O)(=O)NC(=O)CCC2CCCO2)cc1 (stereo unspecified),-25.7%
19,COc1ccc(CC(=O)Nc2cccnc2N2CCCC2)cc1OC,-22.6%
20,Cc1cnn(CC2CN(Cc3nc(C)no3)CCO2)c1 (stereo unspecified),-18.5%
21,COCCOc1ccc(NC(=O)N2CCCC2c2ccsc2)cn1 (stereo unspecified),-8.33%
22,COC(=O)C(NC(=O)C(C)C)c1cc(F)ccc1F (stereo unspecified),-4.53%
23,CS(=O)(=O)Cc1cccc(C(=O)N2CCCC(n3cccn3)C2)c1 (stereo unspecified),5.05%

row,Compound,cytotoxicity at 10 µM
1,CC(=O)NC1CCCN(C(=O)NCc2cccnc2-n2cccn2)C1 (stereo unspecified),5.56%
2,O=C(c1ccccc1N1CCOCC1)N1CCCC(n2cccn2)C1 (stereo unspecified),-7.32%
3,O=C(CN1CCc2c(ncn2C2CC2)C1)NC1CC1,1.01%
4,COc1c(CNCC(O)c2cccc(F)c2)c(C(C)C)nn1C (stereo unspecified),2.31%
5,CN(Cc1nnc(-c2ccco2)o1)CC1CCCN1c1cccnn1 (stereo unspecified),5.68%
6,CCn1ncc(CN2CCCC(n3c(=O)oc4ccccc43)C2)c1C (stereo unspecified),1.83%
7,Cc1cc(C)nc(N2CC=C[C@@H]2C(=O)NCc2ccc3c(c2)OCO3)n1,-8.49%
8,CN(C)C[C@H]1OC[C@@H]2CCN(C(=O)c3cccn3C)C[C@@H]21,-2.29%
9,Cc1ccsc1C(=O)N1CCC2(CC1)C(=O)N(C)CCN2CC1CC1,-110%
10,c1coc(CN2CCCn3c(nnc3Cn3cccn3)C2)c1,-0.945%
11,CCS(=O)(=O)NC[C@]12COC[C@H]1CN(Cc1ccccn1)C2,-72.5%
12,COCC1c2nnn(CC3CC3)c2CCN1Cc1ccncc1 (stereo unspecified),3.37%
13,Cc1occc1C(=O)N1CCc2c(CNc3ncccn3)cncc2C1,-83.1%
14,Cc1cc(C(=O)N2C[C@@H]3CC[C@H]2CN(Cc2ccccn2)C3)nc(N)n1,-0.0925%
15,NC1CC(C(F)(F)F)=NC=C1c1ccccc1 (stereo unspecified),-9.16%
16,COc1ccc(CN2C[C@H]3CC[C@@H](C2)N(S(=O)(=O)C2CC2)C3)cc1,-1.12%
17,O=C(c1ccccn1)N1C[C@H]2CC[C@@H](C1)N(C(=O)Cc1cccs1)C2,-1.13%
18,Cc1cc(C(=O)N2C[C@@H]3CC[C@H]2CN(Cc2ccccn2)C3)nc(C)n1,2.36%
19,O=C1CCCC2=Nc3nonc3NC(c3cccc(F)c3F)C12 (stereo unspecified),0.285%

# Source: ChEMBL document CHEMBL4513216, “Probing the Open Global Health Chemical Diversity Library for Multistage-Active Starting Points for Next-Generation Antimalarials” (ACS Infect Dis, 2020)
